# Published values of several laboratories.
# Compare with care: the assays were run in different laboratories.
# Target: Mitogen-activated protein kinase 11 (MAPK11, Homo sapiens, UniProt Q15759)
SMILES,assay,setting,measurement,result
Cn1nc(C(=O)NCc2ccc(C(=O)O)cc2)cc1-c1ccc2[nH]ccc2c1,"cell-free assay, competition with immobilised ligand",0.1 µM,remaining binding,86%
COc1cc2c(Nc3ccc(Br)cc3F)ncnc2cc1OCC1CCN(C)CC1,cell-free assay,0.5 µM,remaining signal,97.1%
Nc1nc(NC2CCCCC2)sc1C(=O)c1ccccc1,"enzyme activity, inhibitor",10 µM,remaining activity,22%
Cn1c2c(c3ccc(Cl)c(Cl)c31)C(C#N)C1(CCOCC1)NC2=O (stereo not shown),"thermal stability, DSF",10 µM,ΔTm,0.4 °C
COc1cc(Nc2cnc(C#N)c(O[C@H](C)CN(C)C)n2)ncc1-c1cnn(C)c1,"enzyme activity, inhibitor, radiometric",10 µM,remaining activity,92%
CN([C@@H]1CCc2c(CC(=O)O)c3cc(S(C)(=O)=O)ccc3n2C1)S(=O)(=O)c1ccc(F)cc1,"cell-free assay, competition with immobilised ligand",1 µM,remaining binding,83%
Cc1ccc(C(=O)Nc2ccc(CN3CCN(C)CC3)c(C(F)(F)F)c2)cc1C#Cc1cnc2cccnn12,"enzyme activity, inhibitor",23.5 nM,remaining activity,63%
Cc1cnc(NC2CCOCC2)nc1-n1cnc(C(=O)NC(CN)c2cc(F)cc(Cl)c2)c1 (stereo not shown),"enzyme activity, inhibitor, radiometric",1 µM,remaining activity,78%
O=C1Nc2ccc(Cl)cc2C1=Cc1cc(Cl)c(O)c(Cl)c1,cell-free assay,0.5 µM,remaining signal,99.2%
N#CC1c2c([nH]c3c(Cl)c(Cl)ccc23)C(=O)NC12CCCCC2 (racemic),"thermal stability, DSF",10 µM,ΔTm,-0.1 °C
CO[C@@H](C)c1c(Nc2ccc([C@@H](N(C)C(=O)C3CCS(=O)(=O)CC3)C(F)(F)F)cc2)cnc2cc(Cl)nn12,"cell-free assay, competition with immobilised ligand",1 µM,remaining binding,86%
Oc1cccc(-c2nc(N3CCOCC3)c3oc4ncccc4c3n2)c1,"enzyme activity, inhibitor",10 µM,remaining activity,100%
Nc1c(C(=O)NCc2ccc(C(=O)NCCCC3CCCCC3)cc2)cnn1-c1ccccc1,"binding, competition with immobilised ligand",1 µM,remaining binding,3.4%
c1ccc(CNc2nc(N3CCOc4ccccc43)nc3c2CCCC3)cc1,"target engagement in cells, inhibitor, chemoproteomics",20 mM,inhibition,-9.7%
COc1cc2ncnc(Nc3ccc(Oc4ccccc4)c(C)c3C)c2cc1OC,"enzyme activity, inhibitor",1 µM,inhibition,6%
COc1ccc2c(O[C@@H]3C[C@H]4C(=O)N[C@]5(C(=O)O)CC5/C=C\CCCCC[C@H](NC(=O)OC5CCCC5)C(=O)N4C3)cc(-c3csc(NC(=O)C(C)C)n3)nc2c1C (stereo partly shown),"cell-free assay, competition with immobilised ligand",1 µM,remaining binding,100%
Nc1ncnc2occ(-c3ccc(NC(=O)Nc4cc(C(F)(F)F)ccc4F)cc3)c12,"cell-free assay, inhibitor",20 µM,remaining signal,0%
Cn1c2c(Cl)c(Cl)ccc2c2cc(N)[nH]c(=O)c21,"thermal stability, DSF",10 µM,ΔTm,1.8 °C
Nc1cnc(N2CCc3cc(S(=O)(=O)Nc4c(F)cc(Cl)cc4F)cc(N4CCCC4=O)c32)nc1,"cell-free assay, competition with immobilised ligand",1 µM,remaining binding,100%
Cc1cc(NC(=O)c2cccc3cc(-c4cccc5[nH]nc(N)c45)ccc23)ccc1F,"enzyme activity, inhibitor",0.1 µM,activity vs control,69%
O=C(Nc1cnc(Oc2ccc(F)cc2)nc1)N1CCc2ncccc2[C@@H]1c1ccc(F)cc1,"cell-free assay, competition with immobilised ligand",1 µM,remaining binding,84%
CCN(CC)CCNC(=O)c1c(C)[nH]c(/C=C2\C(=O)Nc3ccc(F)cc32)c1C,"enzyme activity, inhibitor",0.3 µM,inhibition,-5%
